From ChEMBL document CHEMBL4024715, “An in vitro and in vivo evaluation of new potential trans-sialidase inhibitors of Trypanosoma cruzi predicted by a computational drug repositioning method” (Eur J Med Chem, 2017)
Values after ≈ are worked out from the molar mass of the structure shown. Active and inactive are the calls of the source. The calls are words filed in the database; no cut-off is given here.

Legend:
[1] = biological target: T1, Trans-sialidase (Trypanosoma cruzi) (UniProt Q26964); assay: Inhibition of Trypanosoma cruzi trans-sialidase at 1 mM using N-acetyllactosamine as substrate in presence of 3'-sialyllactose measured after 15 mins by HPAEC-PAD relative to control
T1 sequence (whole entry): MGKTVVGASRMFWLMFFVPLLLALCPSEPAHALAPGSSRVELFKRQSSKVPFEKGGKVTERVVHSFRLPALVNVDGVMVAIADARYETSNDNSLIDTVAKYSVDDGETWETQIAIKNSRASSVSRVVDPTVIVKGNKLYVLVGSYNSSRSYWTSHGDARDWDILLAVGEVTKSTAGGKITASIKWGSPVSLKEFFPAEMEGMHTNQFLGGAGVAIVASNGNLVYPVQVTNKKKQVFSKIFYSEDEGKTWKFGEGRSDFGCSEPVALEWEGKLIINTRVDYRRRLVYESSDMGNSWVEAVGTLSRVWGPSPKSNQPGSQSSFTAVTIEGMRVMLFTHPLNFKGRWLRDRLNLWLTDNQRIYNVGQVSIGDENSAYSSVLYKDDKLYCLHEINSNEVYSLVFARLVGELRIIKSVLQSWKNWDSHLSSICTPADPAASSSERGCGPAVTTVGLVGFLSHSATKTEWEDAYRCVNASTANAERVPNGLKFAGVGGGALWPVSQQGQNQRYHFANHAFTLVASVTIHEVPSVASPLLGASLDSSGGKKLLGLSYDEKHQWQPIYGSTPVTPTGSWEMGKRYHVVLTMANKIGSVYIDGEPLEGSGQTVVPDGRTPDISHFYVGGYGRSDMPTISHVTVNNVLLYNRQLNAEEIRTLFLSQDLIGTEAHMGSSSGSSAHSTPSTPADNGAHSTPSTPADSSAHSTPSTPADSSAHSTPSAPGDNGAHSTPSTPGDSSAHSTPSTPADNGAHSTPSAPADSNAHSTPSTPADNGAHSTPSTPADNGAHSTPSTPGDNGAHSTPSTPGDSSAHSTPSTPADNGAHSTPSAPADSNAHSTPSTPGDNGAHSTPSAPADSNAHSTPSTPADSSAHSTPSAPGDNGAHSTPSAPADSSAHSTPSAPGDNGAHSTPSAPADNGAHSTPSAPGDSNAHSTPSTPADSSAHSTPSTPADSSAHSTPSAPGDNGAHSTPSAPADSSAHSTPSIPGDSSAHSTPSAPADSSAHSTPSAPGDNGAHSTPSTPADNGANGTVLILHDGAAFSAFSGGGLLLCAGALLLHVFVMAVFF
Outline: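 Purified T. cruzi Ts (300 ng) incubated 15 min at room temperature in 20 mM Tris-HCl pH 7, 30 mM NaCl with 1 mM 3'-sialyllactose donor, 1 mM N-acetyllactosamine acceptor and 1 mM inhibitor. Water-insoluble compounds added from 10 mM DMSO stock; DMSO-only control. Samples diluted 12-fold and analysed by HPAEC-PAD. Inhibition from 3'-sialyl-N-acetyllactosamine relative to total sialylated products, with vs without compound.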

Trypanosoma cruzi [2] = assay: Trypanocidal activity against bloodstream form of Trypanosoma cruzi NINOA infected in NIH mouse assessed as reduction in parasitemia at 100 mg/kg, po measured at 2 to 4 hrs post dose by microscopic method; format: functional, organism-based
Outline: (§1)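 Groups of five female NIH mice (20-25 g) infected intraperitoneally with 2×10^5 bloodstream trypomastigotes. At peak parasitemia (days 19-24), compounds suspended in 4% gum arabic were given orally, 100 mg/kg total dose. Vehicle-only controls. Tail blood examined microscopically at 2, 4 and 6 h after dosing. Parasitemia reduction scored against trypomastigote counts at each interval.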

Trypanosoma cruzi [3] = assay: Trypanocidal activity against bloodstream form of Trypanosoma cruzi NINOA infected in NIH mouse assessed as reduction in parasitemia at 100 mg/kg, po measured at 6 hrs post dose by microscopic method; format: functional, organism-based; outline: as §1
Trypanosoma cruzi [4] = assay: Trypanocidal activity against trypomastigote stage of Trypanosoma cruzi NINOA infected in NIH mouse blood after 24 hrs by optical microscopic method
Trypanosoma cruzi [5] = assay: Trypanocidal activity against trypomastigote stage of Trypanosoma cruzi NINOA infected in NIH mouse blood assessed as parasite lysis at 50 ug/ml after 24 hrs by optical microscopic method relative to control; format: functional
Outline: (§2)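 Blood from infected NIH mice was taken by cardiac puncture at peak infection and adjusted to 1×10^6 trypomastigotes/mL. Compounds came from 10 mg/mL DMSO stocks diluted in water; final DMSO below 1%. Incubation was 24 h at 4 °C. Controls were DMSO/H₂O 1:99, untreated blood and reference drug. Trypomastigotes in 5 µL blood were counted by the Brener method at 40×. Percent lysis was taken versus the negative control, with three runs per strain.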

Trypanosoma cruzi [6] = assay: Trypanocidal activity against bloodstream form of Trypanosoma cruzi INC-5 infected in NIH mouse assessed as reduction in parasitemia at 100 mg/kg, po measured up to 6 hrs post dose by microscopic method; format: functional, organism-based; outline: as §1
Trypanosoma cruzi [7] = assay: Trypanocidal activity against trypomastigote stage of Trypanosoma cruzi INC-5 infected in NIH mouse blood assessed as parasite lysis at 50 ug/ml after 24 hrs by optical microscopic method relative to control; format: functional; outline: as §2
Trypanosoma cruzi [8] = assay: Trypanocidal activity against bloodstream form of Trypanosoma cruzi NINOA infected in NIH mouse assessed as reduction in parasitemia at 100 mg/kg, po measured up to 6 hrs post dose by microscopic method; format: functional, organism-based; outline: as §1
Trypanosoma cruzi [9] = assay: Trypanocidal activity against trypomastigote stage of Trypanosoma cruzi INC-5 infected in NIH mouse blood after 24 hrs by optical microscopic method; format: functional; settings: INC-5, Blood
Trypanosoma cruzi [10] = assay: Trypanocidal activity against bloodstream form of Trypanosoma cruzi INC-5 infected in NIH mouse assessed as reduction in parasitemia at 100 mg/kg, po measured at 6 hrs post dose by microscopic method; format: functional, organism-based; outline: as §1
Trypanosoma cruzi [11] = assay: Trypanocidal activity against bloodstream form of Trypanosoma cruzi INC-5 infected in NIH mouse assessed as reduction in parasitemia at 100 mg/kg, po measured at 2 to 4 hrs post dose by microscopic method; format: functional, organism-based; outline: as §1
[12] = Solubility of the compound in water; format: physicochemical; settings: buffer
Trypanosoma cruzi [13] = assay: Trypanocidal activity against bloodstream form of Trypanosoma cruzi NINOA infected in NIH mouse assessed as reduction in parasitemia at 100 mg/kg, po measured at 4 hrs post dose by microscopic method relative to control; format: functional; set-up: scale not given: the % may be the effect or the level left; outline: as §1

Compound	inhibition [1]	Activity (Trypanosoma cruzi [2])	Activity (Trypanosoma cruzi [3])	LC50 (Trypanosoma cruzi [4])	Activity (Trypanosoma cruzi [5])	Activity (Trypanosoma cruzi [6])	Activity (Trypanosoma cruzi [7])	Activity (Trypanosoma cruzi [8])	LC50 (Trypanosoma cruzi [9])	Activity (Trypanosoma cruzi [10])	Activity (Trypanosoma cruzi [11])	solubility [12]	Activity (Trypanosoma cruzi [13])
NC(=O)c1cc[n+](CC2=C(C(=O)[O-])N3C(=O)[C@@H](NC(=O)[C@@H](c4ccccc4)S(=O)(=O)O)[C@H]3SC2)cc1	inactive	Active	inactive	–	–	–	–	–	–	–	–	–	–
O=C(Cn1ccnc1[N+](=O)[O-])NCc1ccccc1 [BENZNIDAZOLE]	–	–	–	46.6 µg/mL (≈ 179 µM)	69%	Active	56%	Active	40.6 µg/mL (≈ 156 µM)	–	–	–	–
CCN1CCN(C(=O)N[C@@H](C(=O)N[C@@H]2C(=O)N3C(C(=O)[O-])=C(CSc4nnnn4C)CS[C@H]23)c2ccc(O)cc2)C(=O)C1=O.[Na+] [CEFOPERAZONE SODIUM]	10.1%	Active	inactive	25.8 µg/mL	64%	–	71%	–	23 µg/mL	inactive	Active	–	–
NC(=O)c1cc[n+](CC2=C(C(=O)[O-])N3C(=O)[C@@H](NC(=O)[C@@H](c4ccccc4)S(=O)(=O)[O-])[C@H]3SC2)cc1.[Na+] [CEFSULODIN SODIUM]	–	–	–	16.6 µg/mL	87%	–	14%	–	–	–	–	–	–
COc1cc2nc(N3CCN(C(=O)C4COc5ccccc5O4)CC3)nc(N)c2cc1OC.CS(=O)(=O)O (stereo not given) [DOXAZOSIN MESYLATE]	5.3%	–	–	12.9 µg/mL	97%	–	89%	–	14.7 µg/mL	–	–	Insoluble	–
COC(=O)Nc1nc2cc(C(=O)c3ccc(F)cc3)ccc2[nH]1 [FLUBENDAZOLE]	inactive	–	–	–	41%	–	42%	–	–	–	–	Insoluble	–
O=C(O)C(O)C(O)C(=O)O.O=C(c1ccc(F)cc1)C1CCN(CCn2c(=O)[nH]c3ccccc3c2=O)CC1 [KETANSERIN TARTRATE]	–	–	–	13.6 µg/mL	89%	–	73%	–	18.4 µg/mL	–	–	–	–
CC1CS(=O)(=O)CCN1/N=C/c1ccc([N+](=O)[O-])o1 (stereo not given) [NIFURTIMOX]	–	–	–	–	66%	–	51%	–	–	–	–	–	–
O=C(O)c1cc(/N=N/c2ccc(S(=O)(=O)Nc3ccccn3)cc2)ccc1O [SULFASALAZINE]	37.6%	Active	inactive	19.3 µg/mL (≈ 48.4 µM)	92%	–	10%	–	–	–	–	Insoluble	60%
CC(C)(C)c1ccc(C(O)CCCN2CCC(C(O)(c3ccccc3)c3ccccc3)CC2)cc1 (stereo not given) [TERFENADINE]	8.2%	Active	inactive	16.3 µg/mL (≈ 34.6 µM)	100%	–	100%	–	4.5 µg/mL (≈ 9.54 µM)	inactive	Active	Insoluble	–
